Consider 36 sequences from the EternaBench riboswitch data.

The data set concerns MS2 coat protein. Briefly: apparent Kd, MS2 coat protein; higher = weaker binding; RNA-MaP array; FMN 200 µM where present. The essentials: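 Designs on Illumina sequencing-chip clusters, transcribed by stalled E. coli RNA polymerase, were exposed to SNAP-549-labelled MS2 coat protein in doubling steps from 0.7 or 1.5 nM up to 3 µM, without and then with constant ligand. The buffer held 100 mM Tris-HCl pH 7.5, 80 mM KCl, 4 mM MgCl2, BSA, DTT, yeast tRNA and Tween-20. Apparent Kd values are medians of filtered per-cluster binding-curve fits to green signal normalised to red-channel RNA signal and control-cluster median Fmax.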

[1] abbreviates: designed as: ON switch for flavin mononucleotide, no ligand.
Where [2] appears, read: ligand present: flavin mononucleotide, designed as: ON switch for flavin mononucleotide.
The mark [3] stands for this setting: designed as: OFF switch for flavin mononucleotide, no ligand.
[4] abbreviates: ligand present: flavin mononucleotide, designed as: OFF switch for flavin mononucleotide.

A word on the apparent Kd: it is the concentration giving half-maximal binding under the conditions of the assay.

Turning to “AAAACAUGAGGAUCACCCAUGUAAAGAUCGGUUAAUAGAGGUGAGGAUAUACGAACUUAAAGGUGGUAGAAGGCACUGGGUACA”, the “apparent Kd” value is, setting by setting: under setting [1], 71.6 nM; under setting [2], 53.3 nM.

With “AACCAACAUGAGGAUCACCCAUGUUCUCAGACGUUUAGGUCACAGGAUAUUCGUGCUUGUGGGACGGAGAAGGGUGCCUCGCUG”, the “apparent Kd” value is, setting by setting: under setting [1], 92.7 nM; under setting [2], 125 nM.

On to “UUGUUACAUGAGGAUCACCCAUGUGAGGAUAUGGUUCGGUACUGUCCUGUCGCGUACUCCAGAAGGCACGUGUU”, for which the “apparent Kd” value turned out to be 30.8 nM under setting [3] and 37.4 nM under setting [4].

On to “UUGGAGUUCGUAGGAUAUGUAGGAUAUUCCUACAUGAGGAUCACCCAUGUUUACAUGGAAGAAGGACAGAAGGACGAGCUCCAU”, for which the “apparent Kd” value under setting [1] stood at 1580 nM and the “apparent Kd” value under setting [2] is 16.2 nM.

For the sequence “UACGGGUCAGGAUAUGCGAGAGAGUGGGAAAUAGGAAGGUAGCAGAAGGGACAUGAGGAUCACCCAUGUGAGGC”, the “apparent Kd” value under setting [3] worked out at 24.3 nM and the “apparent Kd” value under setting [4] was found to be 29.5 nM.

Turning to “GAUAAAGGAGUAGGAUAUGCACAUGGUAGGCUUAUCUUUAUGGCGACAUGAGGAUCACCCAUGUUGCAGAAGGGCUUCCCAUUG”, the “apparent Kd” value is, setting by setting: under setting [3], 34 nM; under setting [4], 25.9 nM.

Regarding “AUACAUGAGGAUCACCCAUGUAAUUAAUUAACUAGUAAGAUCUAGGAUAUCAGCUCGAUUAGAGCUGAGAAGGAGAUCACAUGU”, the “apparent Kd” value was 34.7 nM under setting [1] and 16.9 nM under setting [2].

On to “AGCUGUGGCCGAGGAUAUCUAACUUCAAAUACCGACGUAUAGUCGGACAUGAGGAUCACCCAUGUAGAGAAGGCGGUCUCAGCA”, for which the “apparent Kd” value runs as follows: under setting [3], 16.1 nM; under setting [4], 26.7 nM.

Regarding “AUAAUUUUAUAUUUAUUUUUAUUCAGAAGGCAUAACAUGAGGAUCACCCAUGUAAAUUAAUGUUAUGAGGAUAUGAUUUGGUUA”, the “apparent Kd” value was determined as 26.2 nM under setting [3] and 123 nM under setting [4].

With “UGCCCUCUUAAGGAUAUAUUGGACGAGCGACCAAUAGAAGGUGGGACAUGAGGAUCACCCAUGUGCAGACAUCC”, the “apparent Kd” value is, setting by setting: under setting [3], 23.2 nM; under setting [4], 22.7 nM.

Regarding “GGGUACAUCGGAGGAUAUCAUGUAAAUACAUGAGGAUCACCCAUGUCGAUGGAGACAUCGGAGAUUGAGAAGGCCGAUGAACCG”, the “apparent Kd” value is, setting by setting: under setting [1], 165 nM; under setting [2], 8.52 nM.

“GUGGUCAGACAUGAGGAUCACCCAUGUGGAAUAAAUAACACACAGGAUAUGUAAUAUAGGAUAUAACAGAAGGGUGGAUUGGUG”: the “apparent Kd” value stood at 318 nM under setting [1] and 168 nM under setting [2].

For the sequence “AGCGUGUAAGGAUAUACGUCGGACAGCAAAUGCUAUCCCUAGUAGAAGGUACAUGAGGAUCACCCAUGUGUCCA”, the “apparent Kd” value stood at 22.9 nM under setting [3] and 58.8 nM under setting [4].

Take “GUGCCUUGGGAGAAGGCCGAUAGCAAAGCUAUCGGAGGAUAUCCAUACCGGAAACGGACAUGAGGAUCACCCAUGUGGCACAAA”: the “apparent Kd” value under setting [1] is 16.3 nM and the “apparent Kd” value under setting [2] was found to be 7.6 nM.

Consider “ACGCCCUGAGGAUAUCUCAUCCCGCACAUGAGGAUCACCCAUGUUCUCCUCCGGGCUCCGAGAGAAGGCAGGCCCA”, for which the “apparent Kd” value by setting is: under setting [3], 54.7 nM; under setting [4], 95.2 nM.

“AUUGUGUUAGGAUAUGCUUAUGCUGGGUAGUCCAGUAUGGAGUAGAAGGGACAUGAGGAUCACCCAUGUGCUCA”: the “apparent Kd” value runs as follows: under setting [3], 20.9 nM; under setting [4], 21.2 nM.

For “AGCUGCAAUCAGAAGGAGUAGGGUACAUGAGGAUCACCCAUGUCCGAUGCUAGGAUAUGAAAGCAGACCCGUGGUACCAAUCCC”, the “apparent Kd” value worked out at 33.5 nM under setting [1] and 7.39 nM under setting [2].

As to “UUGAGGUCAGGAUAUGCAUGGCGGGACUUGCGUCGUGGCGUGCAGAAGGGACAUGAGGAUCACCCAUGUGGAGU”, the “apparent Kd” value under setting [3] was 145 nM and the “apparent Kd” value under setting [4] was determined as 236 nM.

In the case of “CCAGAUAUGUGAGGAUAUAUAGUGGAAUACACUAUAGAAGGUAUGUGAGAACAUGAGGAUCACCCAUGUCAUUGGAUAUCUGGA”, the “apparent Kd” value came out at 33.5 nM under setting [1] and 38.1 nM under setting [2].

Consider “ACCAGUGACACAGGAUAUCCGUGCAUGUAGCACGGAGAAGGGUGUUCCAAUCAACUCACAUGAGGAUCACCCAUGUGCUACUUG”, for which the “apparent Kd” value by setting is: under setting [1], 176 nM; under setting [2], 59.8 nM.

Consider “GGAGCUCAGAUUAACAUGAGGAUCACCCAUGUCUUUUGACAUGAGGAUAUGGAUCCUAAUUGGAUCCAGAAGGCAUGGAGCUCC”, for which the “apparent Kd” value worked out at 1590 nM under setting [1] and 126 nM under setting [2].

As to “UCGAGUCAUGAGAAGGGUUGAUGUUACAUGAGGAUCACCCAUGUCAUGGGCAGGAUAUCAUUGACACGACUGUACCUCUCUUAC”, the “apparent Kd” value reads like this: under setting [1], 254 nM; under setting [2], 112 nM.

With “CCAUGCAUAGCGAUAUGAUCGAGAGAUCAUGUCGCUAAAUUUAGAAGGACAUGAGGAUCACCCAUGUAGGAUAUGGGAGCAUGC”, the “apparent Kd” value amounted to 58.4 nM under setting [1] and 17.8 nM under setting [2].

Take “GUUUAGUGAGGAUAUGUGGCUUCGAUCGUGCGCGUUCGGCUACAGAAGGCACAUGAGGAUCACCCAUGUUCCUC”: the “apparent Kd” value under setting [3] is 445 nM and the “apparent Kd” value under setting [4] was determined as 704 nM.

With “UCCUCACAUGAGGAUCACCCAUGUUAGGAUAUCUCGGUGCCCUGCAGGCAGUGGCACCAGAGAAGGAACGUGCA”, the “apparent Kd” value by setting is: under setting [3], 21.2 nM; under setting [4], 22.1 nM.

In the case of “UGUCGGAGCAGAGGAUAUUACAUGAGGAUCACCCAUGUAUGAACCAAUAGCUGGAAAUAGCAAUGUAAGAAGGCUGCUCCGACA”, the “apparent Kd” value stood at 15.8 nM under setting [3] and 168 nM under setting [4].

In the case of “GCUCGGAGAGGAUAUACAUGAGGAUCACCCAUGUAGGUAAGCAGCGAUGGCAGUCCAUGUAGAAGGUUCAGGUG”, the “apparent Kd” value under setting [3] came out at 43.4 nM and the “apparent Kd” value under setting [4] amounted to 49.7 nM.

With “AGUAACAGAGGAUAUACUAUUUUAUGUGUUUGUUAUUUUAAACAUGAGGAUCACCCAUGUAGAAGGCUGAAUAA”, the “apparent Kd” value was 21.8 nM under setting [3] and 24.1 nM under setting [4].

In the case of “CUGCCGUAGGAGAAGGACGGCGGGUUAUUUUUUUACAUGAGGAUCACCCAUGUAGGAUAUCCUACGUCAGGCAACCUACUACAG”, the “apparent Kd” value was determined as 6.36 nM under setting [3] and 9.54 nM under setting [4].

In the case of “GCCGAUUAAGUCAGGAUAUACCUAUGGAUACAUAGGUAGAAGGGACAUGAGGAUCACCCAUGUUCCUCAGCGGC”, the “apparent Kd” value was 16.6 nM under setting [3] and 50.2 nM under setting [4].

As for “AUACAUGAGGAUCACCCAUGUAAUUAAUUAAUUAAUAAGAUCAAGGAUAUCAGCUCGAUUAGAGCUGAGAAGGUGAUCACAUGU”, the “apparent Kd” value turned out to be 417 nM under setting [1] and 306 nM under setting [2].

Turning to “UGCUGUGGCAGAGGAUAUACUCUAAUAAUCCAUUGCAAAUAGCGAUGGACAUGAGGAUCACCCAUGUAGAAGGCUGUCACAGCA”, the “apparent Kd” value was 63.7 nM under setting [3] and 137 nM under setting [4].

Consider “AAUAGGCGAGGAUAUACAUGAGGAUCACCCAUGUAAGUAAGCCUGGCUGAAACUGAAUGUAGAAGGCGCAAUAA”, for which the “apparent Kd” value runs as follows: under setting [3], 17.6 nM; under setting [4], 58.5 nM.

For “UUUAUAUUCAGAGGAUAUUGAUGUUGUAUUUUACAAGAAGGCUGAUUGUUUUGUAAUGUUAUUAUACAUGAGGAUCACCCAUGU”, the “apparent Kd” value under setting [1] was determined as 22.1 nM and the “apparent Kd” value under setting [2] was found to be 15.6 nM.

On to “UCGAACUUUCGUGUAAUUCGCACAUGAGGAUCACCCAUGUACGAGGAUAUGUACCUAAACGGCUAACAGAAGGCGUACUGGGCA”, for which the “apparent Kd” value reads like this: under setting [3], 170 nM; under setting [4], 106 nM.

For the sequence “UUAACUCAUGUAGGAUAUGCAUGGCGAAGCUACGCAGAAGGACAUGAGGAUCACCCAUGUUCUAGCGUCUGGAUACAGAUGCAA”, the “apparent Kd” value runs as follows: under setting [3], 56.1 nM; under setting [4], 227 nM.
